Source: ChEMBL document CHEMBL1132697, “Dual inhibition of phosphodiesterase 4 and matrix metalloproteinases by an (arylsulfonyl)hydroxamic acid template” (J Med Chem, 1999)

How the values were obtained:
[1] = biological target: 72 kDa type IV collagenase (Homo sapiens, UniProt P08253); assay: Inhibition of matrix metalloprotease-2 (MMP-2), gelatinase-A
Summary of the method: (§1)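 Recombinant human enzymes (MMP-1, MMP-2, MMP-3) were used as the source for the inhibition measurements.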

[2] = biological target: Stromelysin-1 (Homo sapiens, UniProt P08254); assay: Inhibition of matrix metalloprotease-3 (MMP-3), stromelysin-1; summary of the method: as §1
Chain of Stromelysin-1 (P08254 whole entry): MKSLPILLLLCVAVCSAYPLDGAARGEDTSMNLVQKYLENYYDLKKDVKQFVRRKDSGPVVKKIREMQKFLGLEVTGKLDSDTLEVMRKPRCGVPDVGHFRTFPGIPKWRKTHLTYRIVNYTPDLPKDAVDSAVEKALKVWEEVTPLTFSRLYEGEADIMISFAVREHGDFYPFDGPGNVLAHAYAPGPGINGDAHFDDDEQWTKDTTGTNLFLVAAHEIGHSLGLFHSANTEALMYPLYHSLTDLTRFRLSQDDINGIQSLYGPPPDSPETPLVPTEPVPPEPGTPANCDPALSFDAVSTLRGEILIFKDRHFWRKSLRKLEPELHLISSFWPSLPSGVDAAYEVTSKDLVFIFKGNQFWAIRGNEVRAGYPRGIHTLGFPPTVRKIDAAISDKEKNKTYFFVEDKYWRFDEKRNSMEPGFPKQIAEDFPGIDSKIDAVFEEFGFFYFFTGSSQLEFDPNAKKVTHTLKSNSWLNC

[3] = biological target: T1, Interstitial collagenase (Homo sapiens, UniProt P03956); assay: Inhibition of matrix metalloprotease-1 (MMP-1), fibroblast collagenase.; summary of the method: as §1
T1 sequence (P03956 whole entry): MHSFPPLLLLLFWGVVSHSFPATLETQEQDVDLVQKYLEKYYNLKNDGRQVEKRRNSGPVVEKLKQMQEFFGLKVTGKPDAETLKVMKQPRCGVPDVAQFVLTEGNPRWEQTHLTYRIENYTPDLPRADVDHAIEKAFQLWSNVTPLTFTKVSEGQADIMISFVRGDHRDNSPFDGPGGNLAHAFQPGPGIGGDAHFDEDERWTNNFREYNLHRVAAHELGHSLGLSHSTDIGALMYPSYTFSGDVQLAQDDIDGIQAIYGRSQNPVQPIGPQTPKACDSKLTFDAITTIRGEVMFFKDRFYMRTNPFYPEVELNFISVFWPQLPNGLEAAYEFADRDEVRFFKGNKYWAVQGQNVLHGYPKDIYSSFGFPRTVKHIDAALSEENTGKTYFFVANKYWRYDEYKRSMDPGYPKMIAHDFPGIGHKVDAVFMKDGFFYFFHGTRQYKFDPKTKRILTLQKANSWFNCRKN

Chain of 72 kDa type IV collagenase (P08253 whole entry): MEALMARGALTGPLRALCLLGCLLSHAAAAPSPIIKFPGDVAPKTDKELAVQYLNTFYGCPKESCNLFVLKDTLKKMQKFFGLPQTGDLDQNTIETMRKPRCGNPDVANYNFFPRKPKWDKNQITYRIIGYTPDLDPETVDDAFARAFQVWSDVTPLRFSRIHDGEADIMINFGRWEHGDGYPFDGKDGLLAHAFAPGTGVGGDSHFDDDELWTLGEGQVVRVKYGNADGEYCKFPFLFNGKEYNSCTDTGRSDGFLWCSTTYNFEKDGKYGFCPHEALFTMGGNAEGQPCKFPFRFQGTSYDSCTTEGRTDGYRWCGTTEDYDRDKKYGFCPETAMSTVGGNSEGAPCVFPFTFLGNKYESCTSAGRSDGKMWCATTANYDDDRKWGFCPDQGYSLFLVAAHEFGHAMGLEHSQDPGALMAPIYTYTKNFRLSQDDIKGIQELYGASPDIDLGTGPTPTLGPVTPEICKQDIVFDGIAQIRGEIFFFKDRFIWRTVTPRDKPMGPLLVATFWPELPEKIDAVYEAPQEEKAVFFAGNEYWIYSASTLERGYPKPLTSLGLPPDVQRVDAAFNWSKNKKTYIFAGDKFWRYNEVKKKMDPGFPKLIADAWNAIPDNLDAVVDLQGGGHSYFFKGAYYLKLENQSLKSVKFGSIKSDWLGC

Row | Ki [1] [µM] | Ki [2] [µM] | Ki [3] [µM] | SMILES
1 | 0.01 | 0.5 | 2 | COc1ccc(S(=O)(=O)[C@H](CCCCc2ccccc2)[C@@H](C)C(=O)NO)cc1
2 | 0.06 | 0.6 | 2 | COc1ccc(S(=O)(=O)C(CCCCc2ccccc2)C(C)C(=O)NO)cc1 (centres undefined)
3 | 0.05 | 1 | 2 | COc1ccc(S(=O)(=O)C(C)(CCCCc2ccccc2)CC(=O)NO)cc1 (centres undefined)
4 | 0.02 | 0.3 | 1 | COc1ccc(S(=O)(=O)C(CC(=O)NO)Cc2ccccc2)cc1 (centres undefined)
5 | 0.03 | 0.2 | 4 | COc1ccc(S(=O)(=O)C(CCc2ccccc2)CC(=O)NO)cc1 (centres undefined)
6 | > 10 | > 10 | > 10 | COc1ccc(S(=O)(=O)C(CCCCc2ccccc2)CC(=O)NO)cc1OC (centres undefined)
7 | 0.05 | 0.6 | 2 | COc1ccc(S(=O)(=O)C(CCCc2ccccc2)CC(=O)NO)cc1 (centres undefined)
8 | 0.02 | 0.7 | 5 | COc1ccc(S(=O)(=O)C(CCCCc2ccccc2)CC(=O)NO)cc1 (centres undefined)
